Source: ChEMBL document CHEMBL2396632 (Bioorg Med Chem Lett, 2013)
pEC50, pIC50, pKi: −log10 of the molar value. Each block holds one molecule with its values, some of them ahead of it. The source made the active and inactive calls. The calls are words filed in the database; no cut-off is given here.

Tests used:
[1] = biological target: T1, Calcitonin gene-related peptide type 1 receptor (Homo sapiens, UniProt O60894+Q16602); test: Antagonist activity at human CGRP receptor
[2] = test system: Rattus norvegicus; test: Toxicity in Sprague-Dawley rat assessed as nasal irritation at 175 mg/mL administered intranasally for 7 days; type: organism-based; details: in vivo, inhaled_or_intranasal, 168 h
Outline: (§1)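 Seven-day rat intranasal irritancy study. Dosing at 75 or 175 mg/mL, 12.5 µL/nostril in succinate buffer, giving total doses of 1.875 mg and 4.375 mg. Nasal cavity and respiratory epithelium were examined histologically.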

[3] = test system: Rattus norvegicus; test: Toxicity in Sprague-Dawley rat assessed as nasal irritation at 75 mg/mL administered intranasally for 7 days; type: organism-based; details: in vivo, inhaled_or_intranasal, 168 h; outline: as §1
[4] = Oral bioavailability in intranasally dosed New Zealand White rabbit at 10 mg/mL; type: ADME, organism-based, Oryctolagus cuniculus; details: in vivo, other: intranasal
Outline: (§2)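 Intranasal dosing in rabbit with 10 to 100 mg/mL dosing solutions, then plasma sampling from 5 min to 24 h. Reported values are Cmax, Tmax, and absolute bioavailability for each dosing-solution concentration.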

[5] = biological target: T2, hERG (Homo sapiens, UniProt Q12809); test: Inhibition of human ERG at 10 uM relative to control
T2 sequence (Q12809 whole entry): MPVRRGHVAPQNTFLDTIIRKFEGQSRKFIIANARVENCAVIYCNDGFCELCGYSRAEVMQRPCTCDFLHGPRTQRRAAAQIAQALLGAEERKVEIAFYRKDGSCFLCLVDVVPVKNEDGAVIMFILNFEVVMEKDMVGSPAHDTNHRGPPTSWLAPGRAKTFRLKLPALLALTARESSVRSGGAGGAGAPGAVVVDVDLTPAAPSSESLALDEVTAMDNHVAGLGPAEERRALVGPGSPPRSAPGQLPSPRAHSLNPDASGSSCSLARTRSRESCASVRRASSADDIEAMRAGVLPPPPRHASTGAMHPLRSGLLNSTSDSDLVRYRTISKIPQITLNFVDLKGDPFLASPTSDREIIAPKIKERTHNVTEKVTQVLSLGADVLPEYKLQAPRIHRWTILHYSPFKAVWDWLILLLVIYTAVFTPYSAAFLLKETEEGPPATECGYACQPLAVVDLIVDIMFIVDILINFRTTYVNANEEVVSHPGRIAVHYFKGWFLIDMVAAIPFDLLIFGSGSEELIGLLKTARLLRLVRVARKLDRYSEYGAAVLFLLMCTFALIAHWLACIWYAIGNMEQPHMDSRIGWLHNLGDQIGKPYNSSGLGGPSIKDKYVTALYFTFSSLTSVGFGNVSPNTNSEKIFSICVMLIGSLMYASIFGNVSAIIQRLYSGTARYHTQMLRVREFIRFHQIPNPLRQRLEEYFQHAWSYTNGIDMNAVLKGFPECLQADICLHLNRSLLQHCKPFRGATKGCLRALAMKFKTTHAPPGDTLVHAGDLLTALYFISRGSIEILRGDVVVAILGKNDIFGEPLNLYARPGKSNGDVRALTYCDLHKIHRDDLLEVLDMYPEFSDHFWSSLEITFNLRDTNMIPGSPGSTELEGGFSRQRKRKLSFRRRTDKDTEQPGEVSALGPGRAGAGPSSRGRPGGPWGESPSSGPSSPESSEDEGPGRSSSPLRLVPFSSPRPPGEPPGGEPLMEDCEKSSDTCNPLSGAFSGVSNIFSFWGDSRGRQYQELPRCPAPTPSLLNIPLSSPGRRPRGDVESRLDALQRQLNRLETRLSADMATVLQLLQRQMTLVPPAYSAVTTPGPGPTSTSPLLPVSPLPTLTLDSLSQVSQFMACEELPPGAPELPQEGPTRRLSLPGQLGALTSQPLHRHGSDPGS

[6] = Permeability from basolateral to apical side of human Caco2 cells; type: ADME, cell-based; details: Caco-2, read-out: permeability
[7] = Chemical degradation in succinate buffer at 40 mg/mL after 3 months at pH 6
[8] = Toxicity in sc dosed Sprague-Dawley rat after 10 days; type: organism-based; details: in vivo
Outline: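 Rats were dosed subcutaneously once daily for 10 days at 0.3, 3, 10 and 30 mg/kg/day and assessed for tolerability and signs of systemic toxicity.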

[9] = test system: Callithrix jacchus; test: Inhibition of human alphaCGRP-induced increase in facial blood flow in marmoset at 0.03 mg/kg, sc administered 30 mins after human alphaCGRP-challenge measured 60 mins post-dose by laser Doppler flowmetric analysis relative to control; type: functional; details: route subcutaneous
Outline: (§3)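 Anesthetized marmosets received four IV hαCGRP challenges (10 μg/kg) at 45 min intervals (-30, 15, 60, 105 min) to raise facial blood flow, monitored by laser Doppler. Antagonist given SC at 0 min. The first challenge is the pre-dose vehicle baseline, and inhibition at each post-dose challenge is expressed against it.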

[10] = organism: Homo sapiens; test: Selectivity ratio for human CGRP receptor over amylin receptor-3 (unknown origin)
[11] = biological target: Calcitonin gene-related peptide type 1 receptor (Homo sapiens) (UniProt Q16602); test: Antagonist activity at CGRP receptor in human SK-N-MC cell membranes assessed as inhibition of CGRP-stimulated cAMP production; type: functional, cell-based
Calcitonin gene-related peptide type 1 receptor (Homo sapiens), sequence (Q16602 whole entry): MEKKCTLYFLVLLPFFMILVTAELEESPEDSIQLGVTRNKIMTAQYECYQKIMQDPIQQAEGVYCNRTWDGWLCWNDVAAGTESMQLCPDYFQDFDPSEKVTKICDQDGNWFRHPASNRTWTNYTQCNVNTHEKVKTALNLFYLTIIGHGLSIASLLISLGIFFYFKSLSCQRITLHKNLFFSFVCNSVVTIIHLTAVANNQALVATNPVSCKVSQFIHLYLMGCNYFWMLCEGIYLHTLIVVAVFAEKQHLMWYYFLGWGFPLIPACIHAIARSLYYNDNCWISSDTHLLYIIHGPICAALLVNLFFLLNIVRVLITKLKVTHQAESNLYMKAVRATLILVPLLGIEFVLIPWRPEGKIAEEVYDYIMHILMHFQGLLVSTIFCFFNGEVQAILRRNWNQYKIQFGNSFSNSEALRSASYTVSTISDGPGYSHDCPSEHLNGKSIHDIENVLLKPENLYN

[12] = Permeability of the compound by PAMPA; type: ADME
[13] = biological target: Cytochrome P450 2D6 (Homo sapiens, UniProt P10635); test: Inhibition of CYP2D6 (unknown origin) expressed in baculovirus-infected insect cell microsomes assessed as 3-[2-(N,N-diethyl-N-methylamino)ethyl]-7-methoxy-4-methylcoumarin conversion to 3-[2-(N,N-diethylamino)ethyl]-7-hydroxy-4-methylcoumarin after 45 mins by fluorescence assay; type: ADME, Microsome
Cytochrome P450 2D6, sequence (P10635 whole entry): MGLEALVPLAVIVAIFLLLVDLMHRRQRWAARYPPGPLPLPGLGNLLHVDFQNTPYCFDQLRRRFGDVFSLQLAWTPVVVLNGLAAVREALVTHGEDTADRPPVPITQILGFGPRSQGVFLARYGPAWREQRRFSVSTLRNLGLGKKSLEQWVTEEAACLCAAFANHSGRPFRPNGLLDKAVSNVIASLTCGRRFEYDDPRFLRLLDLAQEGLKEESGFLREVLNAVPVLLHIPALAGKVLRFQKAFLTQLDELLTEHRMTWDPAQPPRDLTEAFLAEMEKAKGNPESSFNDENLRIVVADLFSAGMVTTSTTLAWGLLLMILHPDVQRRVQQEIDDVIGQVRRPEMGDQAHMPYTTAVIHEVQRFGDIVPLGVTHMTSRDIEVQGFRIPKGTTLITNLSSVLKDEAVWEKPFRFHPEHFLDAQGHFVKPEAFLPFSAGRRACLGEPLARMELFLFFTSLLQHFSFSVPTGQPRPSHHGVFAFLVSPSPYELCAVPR

[14] = test system: Rattus norvegicus; test: Toxicity in Sprague-Dawley rat assessed as erosion of olfactory epithelium at 175 mg/mL administered intranasally for 7 days; type: organism-based; details: in vivo, inhaled_or_intranasal, 168 h; outline: as §1
[15] = organism: Homo sapiens; test: Selectivity ratio for human CGRP receptor over amylin receptor-1 (unknown origin)
[16] = Permeability from apical to basolateral side of human Caco2 cells; type: ADME, cell-based; details: Caco-2, read-out: permeability
[17] = Plasma concentration in intranasally dosed New Zealand White rabbit after 5 mins; type: ADME, organism-based, Oryctolagus cuniculus; details: inhaled or intranasal; outline: as §2
[18] = Plasma concentration in marmoset at 0.03 mg/kg, sc measured 15 to 105 mins post-dose; type: ADME, organism-based, Callithrix jacchus; design: dose 0.03 mg/kg, route subcutaneous; details: in vivo
Outline: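 Total plasma levels were measured in anesthetized marmosets given the antagonist SC at 0 min, sampled over the 15–105 min post-dose period. The animals also received repeated IV hαCGRP (10 μg/kg) challenges for the facial blood flow model.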

[19] = Fraction unbound in human plasma; type: ADME, cell-free
[20] = test system: Rattus norvegicus; test: Toxicity in Sprague-Dawley rat assessed as neutrophilic inflammation of respiratory epithelium at 175 mg/mL administered intranasally for 7 days; type: organism-based; details: in vivo, inhaled_or_intranasal, 168 h; outline: as §1
[21] = biological target: Cytochrome P450 2C9 (Homo sapiens, UniProt P11712); test: Inhibition of CYP2C9 (unknown origin) expressed in baculovirus-infected insect cell microsomes assessed as 7-methoxy-4-trifluoromethylcoumarin conversion to 7-hydroxy-4-trifluoromethylcoumarin after 45 mins by fluorescence assay; type: ADME, Microsome
Cytochrome P450 2C9, sequence (P11712 whole entry): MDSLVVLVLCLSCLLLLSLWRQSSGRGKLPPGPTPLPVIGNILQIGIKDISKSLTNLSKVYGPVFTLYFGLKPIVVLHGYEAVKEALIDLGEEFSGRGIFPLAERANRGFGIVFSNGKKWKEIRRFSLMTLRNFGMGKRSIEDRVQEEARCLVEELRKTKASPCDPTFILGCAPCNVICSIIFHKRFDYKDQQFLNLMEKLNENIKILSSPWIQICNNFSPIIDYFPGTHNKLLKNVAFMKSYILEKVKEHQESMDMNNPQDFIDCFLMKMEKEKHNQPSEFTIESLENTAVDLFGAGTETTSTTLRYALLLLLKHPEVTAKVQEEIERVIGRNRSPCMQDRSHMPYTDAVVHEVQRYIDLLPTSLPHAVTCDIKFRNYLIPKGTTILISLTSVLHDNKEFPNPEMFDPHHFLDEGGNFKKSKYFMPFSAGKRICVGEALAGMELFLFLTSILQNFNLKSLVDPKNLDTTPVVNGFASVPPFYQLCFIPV

[22] = test system: Rattus norvegicus; test: Toxicity in Sprague-Dawley rat assessed as lesions in nasal olfactory epithelium at => 75 mg/mL administered intranasally for 7 days; type: organism-based; details: in vivo, inhaled_or_intranasal, 168 h; outline: as §1
[23] = test system: Rattus norvegicus; test: Toxicity in Sprague-Dawley rat assessed as inflammation of olfactory epithelium at 175 mg/mL administered intranasally for 7 days; type: organism-based; details: in vivo, inhaled_or_intranasal, 168 h; outline: as §1
[24] = organism: Homo sapiens; test: Selectivity ratio for human CGRP receptor over human calcitonin receptor
[25] = Reversal of CGRP-induced dilation of human intracranial arterial rings; type: functional
Outline: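 Ex vivo reversal protocol: vessels fully dilated with CGRP, then cumulative addition of antagonist in a 3-point concentration-response. EC50 (concentration giving 50% reversal) estimated by best fit, n = 4 vessels per compound.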

[26] = biological target: T3, Cytochrome P450 1A2 (Homo sapiens, UniProt P05177); test: Inhibition of CYP1A2 (unknown origin) expressed in baculovirus-infected insect cell microsomes assessed as 3-cyano-7-ethoxycoumarin conversion to 7-hydroxy-3-cyanocoumarin after 45 mins by fluorescence assay; type: ADME, Microsome
T3 sequence (P05177 whole entry): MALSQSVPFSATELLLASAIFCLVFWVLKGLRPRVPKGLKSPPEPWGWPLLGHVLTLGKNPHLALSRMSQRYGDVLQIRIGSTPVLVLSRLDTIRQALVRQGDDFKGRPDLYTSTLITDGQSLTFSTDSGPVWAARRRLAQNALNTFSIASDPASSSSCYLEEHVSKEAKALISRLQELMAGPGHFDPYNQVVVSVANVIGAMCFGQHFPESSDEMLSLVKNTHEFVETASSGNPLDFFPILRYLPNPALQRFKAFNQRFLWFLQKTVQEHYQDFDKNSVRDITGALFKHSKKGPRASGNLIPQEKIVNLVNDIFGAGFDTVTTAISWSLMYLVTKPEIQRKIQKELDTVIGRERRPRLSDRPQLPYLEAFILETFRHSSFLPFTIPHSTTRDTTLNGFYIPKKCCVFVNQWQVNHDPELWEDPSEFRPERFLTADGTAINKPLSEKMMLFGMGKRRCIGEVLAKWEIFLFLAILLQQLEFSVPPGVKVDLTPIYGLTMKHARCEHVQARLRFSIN

[27] = Vasoconstriction of human coronary artery up to 10 uM; type: functional, tissue-based
[28] = biological target: T4, Cytochrome P450 3A4 (Homo sapiens, UniProt P08684); test: Inhibition of CYP3A4 (unknown origin) expressed in baculovirus-infected insect cell microsomes assessed as 7-benzyloxy-4-trifluoromethylcoumarin conversion to 7-hydroxy-4-trifluoromethylcoumarin after 20 mins by fluorescence assay; type: ADME, Microsome
T4 sequence (P08684 whole entry): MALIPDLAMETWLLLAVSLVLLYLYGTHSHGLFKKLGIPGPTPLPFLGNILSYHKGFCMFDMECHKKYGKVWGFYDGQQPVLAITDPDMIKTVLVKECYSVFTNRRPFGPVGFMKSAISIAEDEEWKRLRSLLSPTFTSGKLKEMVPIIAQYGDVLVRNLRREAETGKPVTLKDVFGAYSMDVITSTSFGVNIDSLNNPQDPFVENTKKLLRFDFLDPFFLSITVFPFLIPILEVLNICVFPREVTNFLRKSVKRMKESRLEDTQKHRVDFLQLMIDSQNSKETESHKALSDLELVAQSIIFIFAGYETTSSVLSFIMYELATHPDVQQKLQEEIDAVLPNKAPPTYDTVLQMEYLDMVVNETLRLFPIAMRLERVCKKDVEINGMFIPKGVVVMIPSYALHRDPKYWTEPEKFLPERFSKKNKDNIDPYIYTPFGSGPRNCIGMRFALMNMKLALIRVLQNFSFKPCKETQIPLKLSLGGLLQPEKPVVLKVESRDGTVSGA

[29] = test system: Rattus norvegicus; test: Toxicity in Sprague-Dawley rat assessed as ulceration of olfactory epithelium at 175 mg/mL administered intranasally for 7 days; type: organism-based; details: in vivo, inhaled_or_intranasal, 168 h; outline: as §1
[30] = Reversal of CGRP-induced dilation of human intracranial arterial rings assessed as rightward shift of concentration-response curve after 30 mins by Schild plot analysis; type: functional; details: 0.5 h
[31] = test system: Callithrix jacchus; test: Inhibition of human alphaCGRP-induced increase in facial blood flow in marmoset at 0.03 mg/kg, sc administered 30 mins after human alphaCGRP-challenge measured 15 mins post-dose by laser Doppler flowmetric analysis relative to control; type: functional; details: route subcutaneous; outline: as §3
[32] = biological target: Calcitonin gene-related peptide type 1 receptor (Homo sapiens) (UniProt Q16602); test: (§4) Displacement of [125I]-CGRP from CGRP receptor in human SK-N-MC cell membranes after 2 hrs by scintillation counting analysis
[33] = biological target: T1, Calcitonin gene-related peptide type 1 receptor; test: as §4
[34] = test system: Rattus norvegicus; test: Toxicity in Sprague-Dawley rat assessed as lesions in respiratory epithelium at => 75 mg/mL administered intranasally for 7 days; type: organism-based; details: in vivo, inhaled_or_intranasal, 168 h; outline: as §1
[35] = organism: Homo sapiens; test: Selectivity ratio for human CGRP receptor over adrenomedullin receptor-1 (unknown origin)
[36] = test system: Callithrix jacchus; test: Inhibition of human alphaCGRP-induced increase in facial blood flow in marmoset at 0.03 mg/kg, sc administered 30 mins after human alphaCGRP-challenge measured 105 mins post-dose by laser Doppler flowmetric analysis relative to control; type: functional; details: route subcutaneous; outline: as §3
[37] = Tmax in intranasally dosed New Zealand White rabbit; type: ADME, organism-based, Oryctolagus cuniculus; details: in vivo, inhaled or intranasal; outline: as §2
[38] = test system: Rattus norvegicus; test: Toxicity in Sprague-Dawley rat assessed as single cell necrosis of respiratory epithelium at 175 mg/mL administered intranasally for 7 days; type: organism-based; details: in vivo, inhaled_or_intranasal, 168 h; outline: as §1
[39] = Oral bioavailability in cynomolgus monkey; type: ADME, organism-based, Macaca fascicularis; details: in vivo
[40] = Oral bioavailability in mouse; type: ADME, organism-based; details: in vivo
[41] = Subcutaneous bioavailability in sc dosed Sprague-Dawley rat; details: in vivo
[42] = Aqueous solubility of the compound; type: physicochemical; details: buffer
Outline: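 Aqueous solubility of crystalline material, determined at pH 8.5 and at lower pH.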

[43] = biological target: Cytochrome P450 2C19 (Homo sapiens, UniProt P33261); test: Inhibition of CYP2C19 (unknown origin) expressed in baculovirus-infected insect cell microsomes assessed as 3-cyano-7-ethoxycoumarin conversion to 7-hydroxy-3-cyanocoumarin after 45 mins by fluorescence assay; type: ADME, Microsome
Cytochrome P450 2C19, sequence (P33261 whole entry): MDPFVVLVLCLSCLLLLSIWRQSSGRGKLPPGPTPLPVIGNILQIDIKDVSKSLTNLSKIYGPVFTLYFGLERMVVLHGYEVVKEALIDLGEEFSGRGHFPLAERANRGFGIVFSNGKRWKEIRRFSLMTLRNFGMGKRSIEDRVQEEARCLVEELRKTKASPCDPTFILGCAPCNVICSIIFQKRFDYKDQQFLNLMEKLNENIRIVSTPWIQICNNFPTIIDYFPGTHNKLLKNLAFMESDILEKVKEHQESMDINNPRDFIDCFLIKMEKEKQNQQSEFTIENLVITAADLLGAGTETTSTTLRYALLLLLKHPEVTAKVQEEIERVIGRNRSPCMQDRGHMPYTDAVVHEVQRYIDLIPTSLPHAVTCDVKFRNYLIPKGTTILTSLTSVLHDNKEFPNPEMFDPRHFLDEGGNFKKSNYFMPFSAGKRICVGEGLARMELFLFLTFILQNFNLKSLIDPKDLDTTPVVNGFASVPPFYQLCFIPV

[44] = organism: Homo sapiens; test: Selectivity ratio for human CGRP receptor over adrenomedullin receptor-2 (unknown origin)
[45] = Cmax in intranasally dosed New Zealand White rabbit; type: ADME, organism-based, Oryctolagus cuniculus; design: route nasal; details: in vivo, inhaled or intranasal; outline: as §2
[46] = biological target: T4, Cytochrome P450 3A4; test: Inhibition of CYP3A4 (unknown origin) expressed in baculovirus-infected insect cell microsomes assessed as benzoylresorufin conversion to resorufin metabolites after 45 mins by fluorescence assay; type: ADME, Microsome
[47] = biological target: T2, hERG; test: Inhibition of human ERG at 30 uM relative to control
[48] = Oral bioavailability in intranasally dosed New Zealand White rabbit at 100 mg/mL; type: ADME, organism-based, Oryctolagus cuniculus; details: in vivo, other: intranasal; outline: as §2
[49] = Vasoconstriction of human coronary artery; type: functional, tissue-based

T1 sequence (Q16602 whole entry, one chain of several): as the sequence (Q16602 whole entry) above

- pKi [1]: 10.68
SMILES: O=C(CN1C(=O)C2(CCCC2)NC[C@H]1c1cc(F)cc(F)c1)Nc1ccc2c(c1)C[C@@]1(C2)C(=O)Nc2ncccc21 [MK3207]

SMILES: Cc1cc(C[C@@H](NC(=O)N2CCC(N3Cc4cccc(F)c4NC3=O)CC2)C(=O)N2CCC(N3CCCCC3)CC2)cc2cn[nH]c12
- Activity [2]: Toxic
- Activity [3]: Toxic

SMILES: Cc1cc(C[C@@H](NC(=O)N2CCC(c3cc4ccccc4[nH]c3=O)CC2)C(=O)N2CCN(C3CCN(C)CC3)CC2)cc2cn[nH]c12 [ZAVEGEPANT]
- bioavailability [4]: 13%
- inhibition at 10 µM [5]: 9.5%
- Papp B→A [6]: 1.6 ×10⁻⁶ cm/s
- Degradation % at 2191.5 h, 40 mg/mL [7]: 0.3%
- MTD at 240 h [8]: 30 mg/kg/day
- inhibition in vivo at 0.03 mg/kg [9]: 80%
- Selectivity ratio [10]: > 10000
- Kb [11]: 0.022 nM
- permeability [12]: impermeable
- pIC50 [13]: < 4.40
- Activity [14]: Toxic
- Selectivity ratio [15]: > 10000
- Papp A→B [16]: 1.6 ×10⁻⁶ cm/s
- concentration at 5 min [17]: > 10 nM
- concentration [18]: 25 nM
- fraction unbound [19]: 0.37
- Activity [20]: Toxic
- pIC50 [21]: < 4.40
- Activity [22]: Toxic
- Activity [23]: Toxic
- Selectivity ratio [24]: > 10000
- pEC50 [25]: 9.06
- pIC50 [26]: < 4.40
- Activity [27]: inactive
- pIC50 [28]: < 4.40
- Activity [29]: Toxic
- Kb [30]: 0.091 nM
- inhibition in vivo at 0.03 mg/kg [31]: 48%
- inhibition [32]: Dose-dependent effect
- pKi [33]: 10.64
- Activity [34]: Toxic
- Selectivity ratio [35]: > 10000
- inhibition in vivo at 0.03 mg/kg [36]: 70%
- Tmax [37]: 15 min
- Activity [38]: Toxic
- bioavailability [39]: 0.3%
- Activity [2]: Non-toxic
- bioavailability [40]: 1.4%
- bioavailability [41]: 82%
- solubility [42]: > 300 mg/mL
- pIC50 [43]: < 4.40
- Activity [3]: Non-toxic
- Selectivity ratio [44]: > 10000
- Cmax [45]: 120 nM
- pIC50 [46]: 4.62
- inhibition at 30 µM [47]: 22%
- bioavailability [48]: 30%

- pEC50 [49]: 6.55
SMILES: CNS(=O)(=O)Cc1ccc2[nH]cc(CCN(C)C)c2c1
- Activity [49]: Dose-dependent effect
